From ChEMBL document CHEMBL5032512, “A Photohormone for Light-Dependent Control of PPARα in Live Cells” (J Med Chem, 2021)
Calls of active or inactive are those of the source. The calls are words filed in the database; no cut-off is given here.

Legend:
[1] = biological target: T1, Peroxisome proliferator-activated receptor alpha (Homo sapiens) (UniProt Q07869); experiment: Agonist activity at Gal4-fused human PPARalpha LBD transfected in HEK293T cells assessed as maximal relative activation incubated for 14 to 16 hrs by dual-Glo luciferase assay relative to GW7647; assay type: cell-based; details: time 14-16 hrs
T1 sequence (whole entry): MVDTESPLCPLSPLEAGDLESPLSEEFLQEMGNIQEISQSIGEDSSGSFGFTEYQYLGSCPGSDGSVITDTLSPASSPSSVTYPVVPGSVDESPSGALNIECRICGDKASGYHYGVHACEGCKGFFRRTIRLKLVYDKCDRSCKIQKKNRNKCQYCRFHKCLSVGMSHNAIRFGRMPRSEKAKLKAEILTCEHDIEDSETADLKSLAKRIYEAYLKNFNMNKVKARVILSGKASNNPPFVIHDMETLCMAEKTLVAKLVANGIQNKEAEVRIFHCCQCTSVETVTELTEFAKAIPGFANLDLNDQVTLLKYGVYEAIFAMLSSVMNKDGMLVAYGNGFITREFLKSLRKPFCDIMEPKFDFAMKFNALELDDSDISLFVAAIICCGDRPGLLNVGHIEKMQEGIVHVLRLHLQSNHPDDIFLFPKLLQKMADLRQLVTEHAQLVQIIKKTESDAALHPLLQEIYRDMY
Summary of the method: (§1)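 HEK293T cells transiently transfected with pFR-Luc, pRL-SV40 and Gal4 fusion of human PPAR hinge region plus LBD. Compound added 5 h later in Opti-MEM with 0.1% DMSO, then left overnight (14−16 h). Dual-Glo firefly/Renilla luciferase read, giving RLU. Fold activation is taken against the DMSO control. Max relative activation is set against 1 μM GW7647 (α) or L165,041 (δ). EC50 from a four-parameter fit. Duplicates, ≥3 independent runs.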

[2] = biological target: T2, Peroxisome proliferator-activated receptor gamma (Homo sapiens, UniProt P37231); experiment: Agonist activity at Gal4-fused human PPARgamma LBD transfected in HEK293T cells assessed as transcriptional activation incubated for 14 to 16 hrs by dual-Glo luciferase assay; assay type: cell-based
T2 sequence (P37231 whole entry): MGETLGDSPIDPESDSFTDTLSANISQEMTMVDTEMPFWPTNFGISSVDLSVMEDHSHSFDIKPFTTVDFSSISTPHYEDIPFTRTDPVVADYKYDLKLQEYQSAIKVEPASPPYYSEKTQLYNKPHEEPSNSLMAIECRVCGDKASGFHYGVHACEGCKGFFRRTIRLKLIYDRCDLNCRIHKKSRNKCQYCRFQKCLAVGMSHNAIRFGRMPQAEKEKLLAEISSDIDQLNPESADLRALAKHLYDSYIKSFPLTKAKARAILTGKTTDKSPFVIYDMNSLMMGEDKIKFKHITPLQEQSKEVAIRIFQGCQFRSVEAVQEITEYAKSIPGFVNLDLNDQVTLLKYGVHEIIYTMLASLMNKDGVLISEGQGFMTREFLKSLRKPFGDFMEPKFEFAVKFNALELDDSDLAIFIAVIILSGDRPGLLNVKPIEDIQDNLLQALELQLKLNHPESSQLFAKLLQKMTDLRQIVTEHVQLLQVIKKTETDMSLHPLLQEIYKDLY

[3] = biological target: T3, Peroxisome proliferator-activated receptor alpha (Homo sapiens, UniProt Q07869); experiment: Agonist activity at Gal4-fused human PPARalpha LBD transfected in HEK293T cells assessed as transcriptional activation incubated for 14 to 16 hrs by dual-Glo luciferase assay; assay type: cell-based; summary of the method: as §1
T3 sequence (Q07869 whole entry): T1 sequence (whole entry)

[4] = biological target: T4, Peroxisome proliferator-activated receptor delta (Homo sapiens, UniProt Q03181); experiment: Agonist activity at Gal4-fused human PPARdelta LBD transfected in HEK293T cells assessed as transcriptional activation incubated for 14 to 16 hrs by dual-Glo luciferase assay; assay type: cell-based; summary of the method: as §1
T4 sequence (Q03181 whole entry): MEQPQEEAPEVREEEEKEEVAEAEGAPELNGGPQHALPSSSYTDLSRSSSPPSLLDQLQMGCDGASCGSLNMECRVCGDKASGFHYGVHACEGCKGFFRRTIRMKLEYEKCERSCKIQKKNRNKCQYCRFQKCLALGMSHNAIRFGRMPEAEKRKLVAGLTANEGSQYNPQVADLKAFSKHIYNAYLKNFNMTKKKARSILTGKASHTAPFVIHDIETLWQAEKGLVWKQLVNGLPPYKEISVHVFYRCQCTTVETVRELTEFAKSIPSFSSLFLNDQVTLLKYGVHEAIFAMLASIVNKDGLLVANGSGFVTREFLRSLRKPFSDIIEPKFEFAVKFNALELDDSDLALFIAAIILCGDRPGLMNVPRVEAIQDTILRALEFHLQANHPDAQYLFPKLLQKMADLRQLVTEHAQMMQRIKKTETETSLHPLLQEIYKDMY

[5] = biological target: T5, Peroxisome proliferator-activated receptor delta (Homo sapiens) (UniProt Q03181); experiment: Agonist activity at Gal4-fused human PPARdelta LBD transfected in HEK293T cells assessed as maximal relative activation incubated for 14 to 16 hrs by dual-Glo luciferase assay relative to L165,041; assay type: cell-based; details: time 14-16 hrs; summary of the method: as §1
T5 sequence (whole entry): T4 sequence (Q03181 whole entry)

[6] = biological target: T1, Peroxisome proliferator-activated receptor alpha (Homo sapiens); experiment: Agonist activity at human Gal4-PPARalpha transfected in HEK293T cells assessed as increase in mCherry fluorescence at 10 nM incubated for 8 hrs followed by irradiation with 460 nm UV light for 3 mins by fluorescence based analysis; assay type: cell-based; details: filed as agonist
Summary of the method: (§2)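 Live HEK293T cells carrying UAS-mCherry-NLS plus Gal4-PPARα-LBD were treated with compound in 0.1% DMSO. mCherry read (ex 585, em 610 nm) hourly from 8 to 24 h and at 36 h. At 8 h, isomers switched by 3 min illumination at 365 or 460 nm. cis state held by Cell DISCO. Fold intensity against DMSO. n = 3.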

[7] = biological target: T1, Peroxisome proliferator-activated receptor alpha (Homo sapiens); experiment: Agonist activity at human Gal4-PPARalpha transfected in HEK293T cells assessed as increase in mCherry fluorescence at 10 nM incubated for 40 hrs by fluorescence microscopic analysis; assay type: cell-based
Summary of the method: (§3)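 HEK293T cells transfected separately with UAS-mCherry-NLS plus Gal4-PPARα-LBD, or […]-GFP plus Gal4-PPARδ-LBD. Cells pooled 5 h later and reseeded with compound in 0.1% DMSO. cis form preirradiated 3 min at 365 nm, then held with 75 ms 370 nm pulses every 15 s. Microscope images taken at 40 h. Integrated density set against 1 μM reference agonist. Duplicates, two independent runs.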

[8] = Photostability of compound assessed as photochemical switch by measuring cis-isoform at 50 uM incubated for 8 hrs followed by irradiation with 365 nm UV light for 3 mins by HPLC analysis; assay type: physicochemical
[9] = biological target: T1, Peroxisome proliferator-activated receptor alpha (Homo sapiens); experiment: Agonist activity at human Gal4-PPARalpha transfected in HEK293T cells assessed as increase in mCherry fluorescence at 300 nM incubated for 40 hrs by fluorescence microscopic analysis; assay type: cell-based; details: filed as agonist; summary of the method: as §3
[10] = biological target: T5, Peroxisome proliferator-activated receptor delta (Homo sapiens); experiment: Agonist activity at human Gal4-PPARdelta transfected in HEK293T cells assessed as increase in eGFP fluorescence at 300 nM incubated for 40 hrs by fluorescence microscopic analysis; assay type: cell-based; summary of the method: as §3
[11] = biological target: T1, Peroxisome proliferator-activated receptor alpha (Homo sapiens); experiment: Agonist activity at human Gal4-PPARalpha transfected in HEK293T cells assessed as increase in mCherry fluorescence at 10 nM measured after 8 to 24 hrs by fluorescence microscopic analysis; assay type: cell-based; details: filed as agonist, time 8-24 hrs; summary of the method: as §2
[12] = Microsomal stability in Sprague-Dawley rat liver microsomes assessed as half life at 10 uM measured up to 60 mins in presence of NADPH regenerating system by HPLC-UV analysis; assay type: ADME, Microsome
Summary of the method: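 Compound at 10 μM final, preincubated 5 min at 37 °C in 0.1 M phosphate pH 7.4 with NADPH-regenerating system. Reaction started with Sprague-Dawley rat liver microsomes and stopped with cold methanol at 0, 15, 30 and 60 min. Remaining compound measured by HPLC-UV at 254/280 nm against external calibration. Controls run without NADPH and with heat-inactivated microsomes. Half-life from log-linear fit. Three independent runs.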

[13] = Photostability of compound assessed as photochemical switch by measuring trans-isoform at 50 uM incubated for 8 hrs followed by irradiation with 460 nm UV light for 3 mins by HPLC analysis; assay type: physicochemical
[14] = biological target: T1, Peroxisome proliferator-activated receptor alpha (Homo sapiens); experiment: Agonist activity at human Gal4-PPARalpha transfected in HEK293T cells assessed as increase in mCherry fluorescence at 10 nM incubated for 8 hrs followed by irradiation with 365 nm UV light for 3 mins by fluorescence microscopic analysis; assay type: cell-based; summary of the method: as §2

Row | Compound | max activation [1] | EC50 [2] | EC50 [3] | EC50 [4] | max activation [5] | max activation ([1]; filed as agonist) | max activation ([5]; filed as agonist) | further results
1 | CC(C)(Oc1ccc(CCOc2ccc(/N=N/c3ccc(Cl)cc3)cc2)cc1)C(=O)O | 26% | 3200 nM | 790 nM | 8000 nM | 39% |  |  | 
2 | CC(C)(Oc1ccc(CCOc2ccc(/N=N/c3ccccc3)cc2Cl)cc1)C(=O)O |  | 820 nM | 29 nM | 240 nM |  | 49% | 46% | 
3 | Cc1ccc(/N=N\c2ccc(OCCc3ccc(OC(C)(C)C(=O)O)cc3)c(C(F)(F)F)c2)cc1 |  | 1300 nM | 190 nM | 410 nM |  | 41% | 40% | 
4 | Cc1ccc(/N=N/c2ccc(OCCc3ccc(OC(C)(C)C(=O)O)cc3)c(C)c2)cc1 | 34% | 2300 nM | 36 nM | 120 nM |  |  | 47% | 
5 | CC(C)c1ccc(/N=N/c2ccc(OCCc3ccc(OC(C)(C)C(=O)O)cc3)cc2)cc1 | 25% |  | 470 nM | 1770 nM |  |  | 40% | 
6 | Cc1ccc(/N=N\c2ccc(OCCc3ccc(OC(C)(C)C(=O)O)cc3)cc2)cc1 | 22% | > 10000 nM | 1100 nM | 3800 nM | 31% |  |  | 
7 | CC(C)(Oc1ccc(CCOc2ccc(/N=N/c3ccccc3)cc2C(F)(F)F)cc1)C(=O)O |  |  | 9 nM | 140 nM |  | 46% | 45% | 
8 | CC(C)(Oc1ccc(COc2ccc(/N=N\c3ccccc3)cc2)cc1)C(=O)O | 28% |  | 3500 nM | 4100 nM | 26% |  |  | 
9 | Cc1cc(/N=N/c2ccccc2)ccc1OCCc1ccc(OC(C)(C)C(=O)O)cc1 | 38% |  | 7 nM | 540 nM |  |  | 45% | Activity [6]: Active; Activity ([7]; filed as agonist): Active; Stability [8]: Stable; Activity [9]: Active; Activity [10]: inactive; Activity [11]: Active; half-life at 10 µM [12]: 1.72 h
10 | Cc1cc(/N=N\c2ccccc2)ccc1OCCc1ccc(OC(C)(C)C(=O)O)cc1 |  |  | 240 nM | 3000 nM |  | 43% | 41% | Activity [7]: inactive; Activity [9]: Active; Stability [13]: Stable; Activity [10]: inactive; Activity [14]: inactive
11 | Cc1ccc(/N=N/c2ccc(OCCc3ccc(OC(C)(C)C(=O)O)cc3)c(Cl)c2)cc1 |  |  | 40 nM | 120 nM |  | 76% | 65% | Stability [8]: Stable
12 | Cc1ccc(/N=N\c2ccc(OCCc3ccc(OC(C)(C)C(=O)O)cc3)c(Cl)c2)cc1 |  |  | 290 nM | 380 nM | 35% | 41% |  | Stability [13]: Stable
13 | CC(C)(Oc1ccc(CCOc2ccc(/N=N\c3ccccc3)cc2C(F)(F)F)cc1)C(=O)O |  |  | 71 nM | 310 nM | 37% | 42% |  | 
14 | CC(C)(Oc1ccc(CCOc2ccc(/N=N\c3ccccc3)cc2)cc1)C(=O)O | 29% | 6000 nM | 800 nM | 6000 nM | 34% |  |  | 
15 | Cc1ccc(/N=N/c2ccc(OCCc3ccc(OC(C)(C)C(=O)O)cc3)c(C(F)(F)F)c2)cc1 |  | 1200 nM | 70 nM | 113 nM |  | 87% | 43% | 
16 | CC(C)(Oc1ccc(CCOc2ccc(/N=N\c3ccccc3)cc2Cl)cc1)C(=O)O |  | 920 nM | 40 nM | 350 nM |  | 45% | 44% | 
17 | CC(C)(Oc1ccc(COc2ccc(/N=N/c3ccccc3)cc2)cc1)C(=O)O |  |  | 3700 nM | 2800 nM |  | 40% | 40% | 
18 | Cc1ccc(/N=N\c2ccc(OCCc3ccc(OC(C)(C)C(=O)O)cc3)c(C)c2)cc1 | 26% | 1200 nM | 640 nM | 800 nM | 32% |  |  | 
19 | CC(C)(Oc1ccc(CCOc2ccc(/N=N/c3ccccc3)cc2)cc1)C(=O)O | 31% | 2670 nM | 1090 nM | 2200 nM |  |  | 61% | 
20 | CC(C)(Oc1ccc(CCOc2ccc(/N=N\c3ccc(Cl)cc3)cc2)cc1)C(=O)O | 24% | > 10000 nM | 1100 nM | 8100 nM | 28% |  |  | 
21 | CC(C)c1ccc(/N=N\c2ccc(OCCc3ccc(OC(C)(C)C(=O)O)cc3)cc2)cc1 | 19% |  | 280 nM | 3400 nM | 22% |  |  | 
